These results are taken from ChEMBL document CHEMBL4513216, “Probing the Open Global Health Chemical Diversity Library for Multistage-Active Starting Points for Next-Generation Antimalarials” (ACS Infect Dis, 2020).

This series can be described thus: Toxicity liver stage against HepG2, at 10uM. The series is classed as cell-based. Set-up: test concentration 10 uM, cell line HepG2-A16-CD81EGFP. Conditions: human, HepG2-A16-CD81EGFP cells; read-out: INHIBITION
In short, it runs like this:
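Uninfected HepG2-A16-CD81EGFP cells, 3 × 10^3 per well, 1536-well, plated on prespotted compound at 10 μM final, parasite-free screening media added to match infected plates; puromycin 10 μM positive, DMSO 0.5% negative; run in parallel with 48 h PbLuc assay at 37 °C, 5% CO2; viability by CellTiter-Glo luminescence, normalized to controls.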
Take `CC(C)N(C)Cc1ncn2c1CN(CC(=O)N(C)C)CCC2`: the cytotoxicity at 10 µM came to 7.28%. For the compound `Cc1csc(CCNC(=O)C2CCN(CC(N)=O)CC2)n1`, the cytotoxicity at 10 µM was -5.26%. `Cc1cccc(NC(=O)N2CCCn3cnc(CN(C)C(C)C)c3C2)c1`: the cytotoxicity at 10 µM turned out to be 8.18%. The same measure for `CC(C)OCCC(=O)NCC(O)c1c(Cl)cccc1Cl` (configuration not stated): -6.93%; for `CNC(=O)[C@@]12CCO[C@@H]1CCN(S(=O)(=O)c1ccc(C)cc1)C2`: -69.9%. The same measure for `c1cncc(-c2ccc3c(c2)C2(CCNCC2)CC3)c1`: 4.59%; for `CNC(=O)Cn1ccc2ccc(NC(=O)NC(C)C(C)C)cc21` (configuration not stated): 3.36%. The same measure for `Cc1cccc(NC(=O)N2CCn3cnc(COCC4CC4)c3C2)c1`: 3.83%; for `O=C(c1coc(CN2CCN(c3ccccc3F)CC2)n1)N1CCCC1`: 19.2%; for `Cn1ccnc1SCCNC(=O)c1c[nH]nc1C1CCCCC1`: -4.68%. In the case of `CCN(CC)C(=O)CNC(=O)c1c[nH]c2ccc(OC)cc12`, the cytotoxicity at 10 µM is -0.527%.

With `COCCN(CC(F)F)c1cc(C(F)(F)F)nc2ncnn12`, the cytotoxicity at 10 µM was 4.11%. The same measure for `CN(C)[C@@H]1CN(Cc2ccccn2)C[C@H]1c1cn(C)c2ccccc12`: -0.73%. The same measure for `CC(=O)N1CCC2(C1)c1ccccc1S(=O)(=O)N2C` (configuration not stated): 6.57%; for `CCc1cc(C(F)(F)F)n2nc(C3CCCN3C3CCSCC3)cc2n1` (configuration not stated): 3.81%.

For `COc1ccc(OC)c(CNC(=O)N2CCC(n3cncn3)CC2)c1`, the cytotoxicity at 10 µM came to 2.46%.

On to `O=C(C1CCC1)N1CCC2(COCc3cnc(N4CCOCC4)nc32)C1` (configuration not stated), for which the cytotoxicity at 10 µM was -11.8%. The same measure for `NC(=O)c1cccc(CNC(=O)NCCOc2ccc(F)c(F)c2)c1`: 9.77%. The same measure for `Cc1noc(C)c1CN1CCO[C@H]2[C@H](Oc3ncccc3F)CC[C@@H]21`: 2.93%; for `CN1CCN(c2ccc(F)cc2NC(=O)NCc2ccon2)CC1`: -6.84%. As to `CC(=O)N1CCC2(CC1)CN(CC(C)C)CC21CCNC1=O` (configuration not stated), the cytotoxicity at 10 µM is -1.07%. The same measure for `COc1ccccc1Oc1ncccc1CNC(=O)C1(C)CCCNC1` (configuration not stated): -2.56%.

Take `Cc1nn(-c2ccccn2)c2c1C(c1cnn(C)c1)SCC(=O)N2` (configuration not stated): the cytotoxicity at 10 µM is -44.1%. The same measure for `COc1ccc(F)c(CN2CCCC3(CCN(C(=O)CSC)C3)C2)c1` (configuration not stated): 0.15%; for `Cc1cnc(NC(=O)c2cccc(CN(C)Cc3ccno3)c2)s1`: 61.3%; for `CN(C)C(=O)COCC1CN(Cc2ccco2)Cc2ncn(C)c21` (configuration not stated): -7.86%.

On to `O=C(NCCc1c[nH]cn1)c1ccc2c(c1)C(=O)N(C1CC1)C2=O`, for which the cytotoxicity at 10 µM worked out at 11.7%. The same measure for `COCCCNC(=O)NCc1nc(C)c(C)o1`: 10.1%. The same measure for `Cn1ccnc1CN1CCC2(CC1)CN(c1cncnc1)C(=O)CO2`: -69.2%; for `Cc1ccc(C2CSCCN2C(=O)c2cccnc2)cc1` (configuration not stated): -4.11%; for `O=S(=O)(C1CC1)N1CCc2onc(COc3ccccn3)c2C1`: -4.38%. The same measure for `COc1ccccc1CC(=O)N1CCCC(n2nc(C)cc2C)C1` (configuration not stated): -4.48%; for `O=C(C1=CCCC1)N1CCC2(CC1)CC(Oc1cccnc1)CO2` (configuration not stated): -1.58%; for `CC(NC1CCN(C(=O)C2CCCCC2)CC1)c1nccs1` (configuration not stated): -4.22%. As to `CSCc1ccc(N2CCN(c3ccc(Cl)cn3)CC2)nc1`, the cytotoxicity at 10 µM was -9.64%. On to `CCc1nccn1C1CCCN(C(=O)CCc2nccs2)C1` (configuration not stated), for which the cytotoxicity at 10 µM is -14.3%.

Take `CN(C)Cc1nnc2n1CCCN(C(=O)c1c[nH]cn1)C2`: the cytotoxicity at 10 µM amounted to 3.77%. For `O=C(c1cc(COc2ccc3c(c2)OCO3)[nH]n1)N1CCCC1`, the cytotoxicity at 10 µM is -0.526%. The same measure for `CCN(CC1CN(CCc2ccccn2)CCO1)c1cccnn1` (configuration not stated): -6%; for `COC(=O)CNC(=O)c1c(-n2cnnn2)sc2c1CCCC2`: 10.6%; for `Cc1nc[nH]c1CN1CCCN(c2nc3ccccc3s2)CC1`: 33%. The same measure for `N#Cc1csc(CNCCOc2ccccc2)c1`: 8.35%; for `Cc1nn(C)cc1Cn1cc(Cl)c(N)n1`: -5.61%; for `CCCC(NC(=O)NCc1cccc(N(C)C)n1)c1ccccn1` (configuration not stated): 19.8%. The same measure for `Cc1nc(CCNC(=O)C2CC(=O)N(C(C)(C)C)C2)sc1Cl` (configuration not stated): 16.8%; for `COc1cccc2c1ccn2CCC(=O)NCCCC(=O)O`: 9.64%; for `Cc1nc(C2CCCN(C(=O)c3cccc4c3OCO4)C2)sc1C` (configuration not stated): -8.72%. In the case of `Cc1ccccc1CC(=O)NCCNc1nccc(C(F)(F)F)n1`, the cytotoxicity at 10 µM is 7.64%. For the compound `O=C(O)c1cncc(Cc2cccc(F)c2)c1`, the cytotoxicity at 10 µM came out at 5.31%. The same measure for `c1ccc(OCc2nnn3c2CN(c2ncccn2)CCC3)nc1`: 1.89%; for `COC(=O)Cc1cccc(NC(=O)Cc2ccon2)c1`: -2.93%; for `COCCn1ccc(NC(=O)Nc2ccccc2)n1`: -0.0425%.

As to `Cc1c(-c2ccccc2)ncn1CCCNc1cccnc1`, the cytotoxicity at 10 µM came out at 2.06%. The same measure for `Cc1cc(C)c(CCNC(=O)NCCCC(N)=O)c(C)c1`: -1.24%; for `CC(C)N1CCc2[nH]nc(C(=O)N3CCOCC3)c2C1`: -1.6%; for `CC(C)c1ocnc1C(=O)N1CCCC(c2ccn[nH]2)C1` (configuration not stated): -3.92%. The same measure for `CCCC(O)CN1CCC(=O)N(C)Cc2cc(F)ccc21` (configuration not stated): -124%; for `CC1=C(c2ccc(Cl)cc2)S(=O)(=O)N=C1N1CCc2ccccc21`: -17.1%. The same measure for `CS(=O)(=O)Cc1nc(CCc2ccccc2)nn1-c1ccccn1`: 3.36%; for `O=C(CSc1ccccn1)N1CCN(CCO)[C@@H]2CS(=O)(=O)C[C@@H]21`: 9.87%; for `Cc1nccn1-c1cccc(C2CCCN2)n1` (configuration not stated): 10.6%. Turning to `CCC(C(=O)NC)N(c1cccc(C)c1)S(C)(=O)=O` (configuration not stated), the cytotoxicity at 10 µM is -11.8%. As for `O=C(Cc1ccc2c(c1)OCCO2)NC1CCN(CC(F)F)CC1`, the cytotoxicity at 10 µM is -9.86%. The same measure for `CCN1CCn2c(C)cnc2C12CCN(C(=O)NCC(C)C)CC2`: -1.07%; for `CCC(C)(C)c1cc(-c2c(C)nn(CCO)c2C)c(C#N)c(N)n1`: 3.31%. The same measure for `CCNC(=O)c1ccoc1CN1c2ccccc2CC1C` (configuration not stated): -10.2%; for `COc1nn(C)c2c1CCCN(C(=O)c1cccs1)C2`: 8.36%; for `CC(NC(=O)c1ccc(C(N)=O)cc1)c1cccc(N2CCOC2=O)c1` (configuration not stated): -2.83%.

Regarding `Cc1ccc(CNC(=O)Cn2ncc3c2c(C)nn3C)cc1`, the cytotoxicity at 10 µM is 22.2%.

Turning to `C/C(NC(=O)c1ccco1)=C1/C(=O)C[C@@H]2[C@H]1C2(C)C`, the cytotoxicity at 10 µM worked out at 2.41%. For the compound `Cc1nn2c(NC(=O)CSc3ncccn3)csc2nc1=O`, the cytotoxicity at 10 µM worked out at 2.74%. The same measure for `O=C(Cc1cccc(F)c1)N1CCn2cc(Cn3cccn3)nc2C1`: -84.3%. The same measure for `Cn1cc(CN2CCCC3(CCCCN3S(C)(=O)=O)C2)cn1` (configuration not stated): -76.3%; for `COc1c(C)cnc(CN2CCn3c(C)nnc3C2)c1C`: -4.97%; for `O=C1CC(c2ccc3c(c2)OCO3)c2c(n3ccsc3nc2=O)N1` (configuration not stated): 8.38%. The same measure for `Cc1ccc(C(=O)OC(C)Cn2cccn2)c(=O)[nH]1` (configuration not stated): 3.35%.

As for `Cc1cnn(CC2CCCN2C(=O)c2csc(C3CC3)n2)c1` (configuration not stated), the cytotoxicity at 10 µM is -17.8%. In the case of `Cn1cc(CN2CCc3c(cnc(-c4ccccc4)c3C(=O)O)C2)cn1`, the cytotoxicity at 10 µM is 4.2%. The same measure for `CC(=O)N1CCC2(CCN(C(=O)c3ccc(Cl)c(C(F)(F)F)c3)CC2)C1`: -4.48%; for `Cc1cc(C)n(CC(=O)N2CCC(Nc3cccnn3)CC2)n1`: -0.397%.

Take `Cc1cc(C)c2cc(CNC(C)C)c3nn(C)c(=O)n3c2c1`: the cytotoxicity at 10 µM was -5%. `Cc1nn(C)c(C)c1CN(C)C(=O)c1cc(NC(=O)C2CC2)n(C)n1`: the cytotoxicity at 10 µM turned out to be 3.38%. The same measure for `Cc1cccc(C(=O)N2CCCn3c(CN4CCCCC4)nnc3C2)c1`: -84%; for `COc1cccc(CC(=O)N2CCC(O)(C(F)(F)F)C2)c1` (configuration not stated): 1.16%; for `CCNC(=O)C(C)(C)NC(=O)NCc1cccc(Br)c1`: 8.44%.

On to `CCN1CCC(CNCc2cc(C)ccc2OC)C1` (configuration not stated), for which the cytotoxicity at 10 µM was 17.4%.

Take `CN(C)Cc1ccccc1Cn1cncc1-c1cnn(C)c1`: the cytotoxicity at 10 µM came out at 6.16%.

Turning to `CN(C)CCNC(=O)c1nc2c(o1)CN(C(=O)c1cccnc1)C2`, the cytotoxicity at 10 µM was determined as 0.109%. The same measure for `COCc1cnc2n1CCN(S(=O)(=O)c1c(C)nn(C)c1C)C2C` (configuration not stated): 15.4%. The same measure for `COc1ccc(CN2CCOC3(CCCN(C(C)=O)C3)C2)cc1` (configuration not stated): 3.88%. The same measure for `Cn1cc(CN2CCc3nc4sccc4c(=O)n3CC2)cn1`: -2.19%; for `N#CC1(C(=O)N2C[C@@H]3CC[C@H]2CN(Cc2cscn2)C3)CCOCC1`: 2.39%; for `CC1CN(C(=O)CCc2cc(Br)cs2)CCO1` (configuration not stated): -8.48%. With `CN(Cc1ccco1)[C@@H]1CN(C(=O)c2ccnnc2)C[C@@H]2CCCO[C@@H]21`, the cytotoxicity at 10 µM was -10.5%.

Turning to `CCc1nccn1C1CCCN(C(=O)c2cnc3onc(C)c3c2)C1` (configuration not stated), the cytotoxicity at 10 µM was -15.9%. The same measure for `CC(C)c1nnsc1CNC(=O)C1CCN(C(=O)C2CCCC2)CC1`: 1.05%. With `O=C(c1ccc(-n2cc(Br)cn2)cc1)N1CCN(c2cnccn2)CC1`, the cytotoxicity at 10 µM came to 1.52%.
